Experiment [1] relates to M21. The experiment can be described thus: Inhibition of nuclear translocation of thioredoxin 1 in human M21 cells at 50 uM after 18 hrs by immunocytochemistry. Type of experiment: functional, cell-based. A digest of the protocol: (§1)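 M21 cells seeded on fibronectin-coated coverslips, held 18 h at 37 °C, then treated with compounds (5–50 µM; reference agents 0.1–40 µM) or 0.1% DMSO. Fixed in 3.7% formaldehyde, permeabilized with 0.1% saponin, and blocked in 3% BSA. Stained 1 h at 37 °C with anti-thioredoxin-1 monoclonal (1/200), then with Alexa-488 anti-mouse IgG plus DAPI for nuclei.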

Experiment [2] concerns M21. The experiment can be described thus: Inhibition of nuclear translocation of thioredoxin 1 in human M21 cells at 25 uM after 18 hrs by immunocytochemistry. It is filed as functional, cell-based. A digest of the protocol:
as §1

In experiment [3] the test system is M21. Description: Inhibition of nuclear translocation of thioredoxin 1 in human M21 cells at 10 uM after 18 hrs by immunocytochemistry. It is filed as functional, cell-based. A digest of the protocol:
as §1

For a further experiment, the system named is HT-29. Description: Growth inhibition of human HT29 cells after 48 hrs by sulforhodamine B assay. Type of experiment: functional. The following applies: HT-29, 48 h. In a few lines:
(§2)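 NCI-style sulforhodamine B assay. HT-29 (5×10³), M21 or MCF-7 (3.5×10³) cells were grown 24 h, then given DMSO-solubilized drug at 100 to 0.7 µM final (DMSO <0.5%) for 48 h. Fixed in cold 10% TCA, stained with 0.1% SRB, read at 585 nm after subtracting a day-0 plate. Inhibition is relative to DMSO controls; GI50 from at least triplicate runs.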

Experiment [4] relates to M21. The experiment can be described thus: Growth inhibition of human M21 cells after 48 hrs by sulforhodamine B assay. It is filed as functional. The following applies: M21, 48 h. In a few lines: as §2
A general note: The SRB assay estimates cell density from bound dye.

For experiment [5], the system named is MCF7. The experiment can be described thus: Growth inhibition of human MCF7 cells after 48 hrs by sulforhodamine B assay. Type of experiment: functional. Conditions: MCF7, 48 h. In a few lines: as §2
In experiment [6] the test system is MCF7. Description: Cell cycle arrest in human MCF7 cells assessed as […] phase accumulation at 2 times GI50 after 24 hrs by flow cytometry. Type of experiment: functional.
In experiment [7] the test system is MCF7. Description: Cell cycle arrest in human MCF7 cells assessed as S phase accumulation at 2 times GI50 after 24 hrs by flow cytometry. It is filed as functional. (In general: A flow cytometer gives signals particle by particle.)
In experiment [8] the test system is MCF7. Description: Cell cycle arrest in human MCF7 cells assessed as G2/M phase accumulation at 2 times GI50 after 24 hrs by flow cytometry. Type of experiment: functional.
Experiment [9] deals with M21. The experiment can be described thus: Inhibition of nuclear translocation of thioredoxin 1 in human M21 cells at 0.1 uM after 18 hrs by immunocytochemistry. Type of experiment: functional, cell-based. In a few lines: as §1
Experiment [10] deals with MCF7. The experiment can be described thus: Cell cycle arrest in human MCF7 cells assessed as S phase accumulation at 2 times GI50 after 24 hrs by flow cytometry.
In experiment [11] the test system is MCF7. The experiment can be described thus: Cell cycle arrest in human MCF7 cells assessed as G2/M phase accumulation at 2 times GI50 after 24 hrs by flow cytometry.
Experiment [12] relates to MCF7. The experiment can be described thus: Cell cycle arrest in human MCF7 cells assessed as G0/G1 phase accumulation at 2 times GI50 after 24 hrs by flow cytometry.

The structures appear in SMILES notation. The source made the active and inactive calls. The calls are words filed in the database; no cut-off is given here.

What is called GI50 is the concentration at which growth is held to half of that of the control. High values mean lower sensitivity of the cells, low ones greater sensitivity of the cells.

Take `c1cc2c(cc1NC1=NCCO1)CCC2`: the result with M21 [1] and in the experiment with M21 [2] was Active.

Regarding `O=C(NCCCl)Nc1ccc(Oc2ccccc2)cc1`, the outcome in the experiment with M21 [2] and with M21 [3] was inactive.

On to `O=C(NCCCl)Nc1cccc(OCc2ccccc2)c1`, for which the GI50 in the experiment on HT-29 stood at 2.9 µM; in the experiment on M21 [4] it was 6.5 µM; in the experiment on MCF7 [5], 10 µM. Further, the outcome with M21 [1] and with M21 [3] was inactive.

`O=C(NCCCl)Nc1ccc(C2CCCCC2)cc1`: in the experiment on M21 [1], the result was Active. Also, the Activity with MCF7 [6] came out at 71%; in the experiment on MCF7 [7], 13%; with MCF7 [8], 16%.

Turning to `O=C(NCCCl)Nc1ccc2ccccc2c1`, the outcome with M21 [1] and in the experiment with M21 [3] was Active.

With `CC[C@]1(O)C[C@@H]2CN(CCc3c([nH]c4ccccc34)[C@@](C(=O)OC)(c3cc4c(cc3OC)N(C)[C@H]3[C@@](O)(C(=O)OC)[C@H](OC(C)=O)[C@]5(CC)C=CCN6CC[C@]43[C@@H]65)C2)C1`, the outcome in the experiment on M21 [9] was inactive.

For the compound `O=C(NCCCl)Nc1ccc(-c2ccccc2)cc1`, the values for the 50% growth inhibitory concentration (GI50) with HT-29, in the experiment on M21 [4] and with MCF7 [5] were 8.3 µM, 14.5 µM and 42 µM, respectively. For the same compound, the outcome in the experiment on M21 [1] and in the experiment on M21 [2] was Active.

Regarding `CC(=O)O[C@H]1C(=O)[C@@]2(C)[C@H]([C@H](OC(=O)c3ccccc3)[C@]3(O)C[C@H](OC(=O)[C@H](O)[C@@H](NC(=O)c4ccccc4)c4ccccc4)C(C)=C1C3(C)C)[C@]1(OC(C)=O)CO[C@@H]1C[C@@H]2O`, in the experiment with M21 [9], the result was inactive.

Turning to `O=C(NCCCl)Nc1cccc(OC2CCCC2)c1`, the result in the experiment with M21 [1] was Active. Also, the Activity in the experiment with MCF7 [6] is 64%; in the experiment with MCF7 [7], 24%; with MCF7 [8], 12%.

With `c1ccc(Oc2cccc(NC3=NCCO3)c2)cc1`, the GI50 with HT-29 came out at 5.5 µM; in the experiment with M21 [4] it was 9.6 µM; with MCF7 [5] it was 12.2 µM. Further, the result in the experiment on M21 [1] and with M21 [2] was inactive.

`O=C(NCCCl)Nc1ccc(I)cc1`: the result with M21 [1] and with M21 [3] was Active. Further, the figures for the Activity with MCF7 [6], in the experiment with MCF7 [7] and in the experiment on MCF7 [8] were 25%, 33% and 42%, respectively.

Regarding `c1ccc(COc2ccc(NC3=NCCO3)cc2)cc1`, the results for the GI50 in the experiment on HT-29, in the experiment with M21 [4] and with MCF7 [5] were 10.3 µM, 15.9 µM and 11.1 µM, respectively. In addition, the result with M21 [1] and in the experiment on M21 [2] was Active.

For `Cc1ccc(NC2=NCCO2)cc1C`, the result with M21 [3] was Active.

`O=C(NCCCl)Nc1ccc2c(c1)CCC2`: the result in the experiment with M21 [2] was Active.

Regarding `O=C(NCCCl)Nc1ccc(OC2CCCC2)cc1`, the result with M21 [1] was Active. Besides, the values for the Activity with MCF7 [6], in the experiment with MCF7 [7] and in the experiment on MCF7 [8] were 72%, 19% and 9%, respectively.

Regarding `c1cc(NC2=NCCO2)cc(OC2CCCCC2)c1`, the results for the GI50 in the experiment on HT-29, in the experiment with M21 [4] and in the experiment with MCF7 [5] were 4.4 µM, 12 µM and 15.9 µM, respectively. Also, the result in the experiment on M21 [1] and in the experiment on M21 [2] was Active. Also, the figures for the Activity in the experiment on MCF7 [10], in the experiment with MCF7 [11] and in the experiment with MCF7 [12] were 19%, 38% and 43%, respectively.

Take `O=C(NCCCl)Nc1cccc(OC2CCCCC2)c1`: the result with M21 [1] was Active. For the same compound, the Activity with MCF7 [6] is reported as 59%; in the experiment on MCF7 [7], 33%; in the experiment on MCF7 [8], 8%.

Take `c1cc(NC2=NCCO2)cc(OC2CCCCCC2)c1`: the GI50 in the experiment on HT-29 amounted to 6.9 µM; in the experiment with M21 [4], 14.4 µM; with MCF7 [5], 14.8 µM. Also, the result in the experiment with M21 [1] and in the experiment with M21 [2] was Active. Moreover, the Activity in the experiment with MCF7 [10] came out at 28%; in the experiment on MCF7 [11], 24%; in the experiment on MCF7 [12] it was 48%.

As for `Cc1ccc(NC(=O)NCCCl)cc1C`, the result in the experiment with M21 [2] and in the experiment with M21 [3] was inactive.

Regarding `O=C(NCCCl)Nc1ccc(OC2CCCCC2)cc1`, in the experiment with M21 [1], the outcome was Active. The results for the Activity in the experiment on MCF7 [6], in the experiment on MCF7 [7] and with MCF7 [8] were 57%, 29% and 14%, respectively.

In the case of `O=C(NCCCl)Nc1ccc(OC2CCCCCC2)cc1`, the result with M21 [1] was Active. Further, the values for the Activity in the experiment with MCF7 [6], in the experiment with MCF7 [7] and with MCF7 [8] were 75%, 19% and 6%, respectively.

Take `c1ccc(-c2ccc(NC3=NCCO3)cc2)cc1`: the concentration for 50% growth inhibition (GI50) in the experiment on HT-29 worked out at 5.8 µM; with M21 [4], 8.8 µM; with MCF7 [5], 10.6 µM. The outcome in the experiment with M21 [1] and in the experiment on M21 [2] was Active.

With `COc1cc2c(c(OC)c1OC)-c1ccc(OC)c(=O)cc1[C@@H](NC(C)=O)CC2` [COLCHICINE], the result in the experiment on M21 [9] was inactive. In addition, the Activity in the experiment with MCF7 [6] amounted to 19%; with MCF7 [7], 19%; in the experiment with MCF7 [8], 62%.

Regarding `CC(C)(C)c1ccc(NC(=O)NCCCl)cc1`, the result with M21 [1] and in the experiment on M21 [3] was inactive. Also, the values for the Activity in the experiment on MCF7 [6], in the experiment with MCF7 [7] and in the experiment with MCF7 [8] were 17%, 24% and 58%, respectively.

As to `O=C(NCCCl)Nc1cccc(OC2CCCCCC2)c1`, the result in the experiment with M21 [1] was Active. The results for the Activity in the experiment on MCF7 [6], in the experiment with MCF7 [7] and in the experiment with MCF7 [8] were 72%, 22% and 6%, respectively.

The values above are taken from ChEMBL document CHEMBL1155784, “Aromatic 2-chloroethyl urea derivatives and bioisosteres. Part 2: Cytocidal activity and effects on the nuclear translocation of thioredoxin-1, and the cell cycle progression” (2008).
